{"source": "ChEMBL document CHEMBL1131303", "about": "“New cyclooxygenase-2/5-lipoxygenase inhibitors. 2. 7-tert-butyl-2,3-dihydro-3,3-dimethylbenzofuran derivatives as gastrointestinal safe antiinflammatory and analgesic agents: variations of the dihydrobenzofuran ring” (J Med Chem, 1998)", "key": {"[1]": {"species": "Mus musculus", "test": "The compound was tested for effective dose for reduction in phenylquinone-induced abdominal constriction", "type": "functional", "settings": "Abdomen", "how_it_was_run": "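Phenylquinone-induced abdominal constriction assay run as an oral dose-response study. The ED50 was derived from reduction of constrictions.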"}, "[2]": {"system": "Mus musculus", "test": "The compound was tested for reduction in phenylquinone-induced abdominal constriction and is expressed in % reduction at a po (per oral) dose of 70 mg/kg.", "type": "functional, Abdomen", "how_it_was_run": "(§1)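 Phenylquinone-induced abdominal constriction analgesia assay. A single oral screening dose of 70 mg/kg was given, and the read-out is percent reduction in constrictions versus control. Tebufelone and naproxen served as reference agents.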"}, "[3]": {"species": "Mus musculus", "test": "The compound was tested for reduction in phenylquinone-induced abdominal constriction", "type": "functional", "settings": "Abdomen"}, "[4]": {"system": "Rattus norvegicus", "test": "Carrageenan paw edema index (CPE index) as ratio of the reduction in paw volume of tested compound relative to the compound tebufelone at peroral dose of 50 mg/kg.", "type": "functional", "settings": "route oral"}, "[5]": {"target": "T1, Prostaglandin G/H synthase 2 (Homo sapiens, UniProt P35354)", "T1 sequence (P35354 whole entry)": "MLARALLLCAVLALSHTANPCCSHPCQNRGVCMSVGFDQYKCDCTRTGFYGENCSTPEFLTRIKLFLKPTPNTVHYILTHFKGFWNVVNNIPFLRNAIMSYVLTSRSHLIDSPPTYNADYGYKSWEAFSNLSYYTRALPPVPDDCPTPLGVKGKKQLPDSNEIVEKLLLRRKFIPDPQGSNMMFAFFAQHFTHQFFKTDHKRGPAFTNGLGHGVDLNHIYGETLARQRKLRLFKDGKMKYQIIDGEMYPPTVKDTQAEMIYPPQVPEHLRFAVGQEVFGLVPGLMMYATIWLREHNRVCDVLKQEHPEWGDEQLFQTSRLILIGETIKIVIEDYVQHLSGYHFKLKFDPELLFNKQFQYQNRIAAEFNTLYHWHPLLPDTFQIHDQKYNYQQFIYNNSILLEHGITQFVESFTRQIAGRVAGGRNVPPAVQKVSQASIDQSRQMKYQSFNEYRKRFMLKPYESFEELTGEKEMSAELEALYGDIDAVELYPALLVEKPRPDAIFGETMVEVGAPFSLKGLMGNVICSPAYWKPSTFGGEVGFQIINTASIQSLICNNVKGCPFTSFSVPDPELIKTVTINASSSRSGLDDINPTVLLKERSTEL"}, "[6]": {"target": "Prostaglandin G/H synthase 1 (Homo sapiens, UniProt P23219)", "sequence (P23219 whole entry)": "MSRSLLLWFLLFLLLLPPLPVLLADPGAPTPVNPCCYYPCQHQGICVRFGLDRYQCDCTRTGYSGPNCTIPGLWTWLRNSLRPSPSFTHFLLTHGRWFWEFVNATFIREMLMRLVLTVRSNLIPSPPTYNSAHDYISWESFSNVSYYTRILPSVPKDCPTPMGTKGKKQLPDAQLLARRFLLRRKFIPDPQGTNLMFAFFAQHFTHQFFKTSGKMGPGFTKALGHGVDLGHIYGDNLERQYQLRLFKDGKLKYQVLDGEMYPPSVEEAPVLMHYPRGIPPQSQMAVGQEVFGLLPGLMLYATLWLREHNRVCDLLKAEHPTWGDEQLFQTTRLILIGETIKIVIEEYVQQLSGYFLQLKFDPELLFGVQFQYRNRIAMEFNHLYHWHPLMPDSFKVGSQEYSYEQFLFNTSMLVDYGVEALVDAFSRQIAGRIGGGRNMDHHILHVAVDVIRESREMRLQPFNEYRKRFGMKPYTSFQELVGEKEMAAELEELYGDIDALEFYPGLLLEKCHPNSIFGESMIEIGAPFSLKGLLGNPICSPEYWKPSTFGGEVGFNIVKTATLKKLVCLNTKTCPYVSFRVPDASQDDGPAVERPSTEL", "test": "Inhibition of Prostaglandin G/H synthase 1 (COX-1).", "how_it_was_run": "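Isolated human COX-1 enzyme from platelets. Duplicate samples were each tested in duplicate, and IC50 values were determined.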"}, "[7]": {"target": "T2, Polyunsaturated fatty acid 5-lipoxygenase (Rattus norvegicus, UniProt P12527)", "T2 sequence (P12527 whole entry)": "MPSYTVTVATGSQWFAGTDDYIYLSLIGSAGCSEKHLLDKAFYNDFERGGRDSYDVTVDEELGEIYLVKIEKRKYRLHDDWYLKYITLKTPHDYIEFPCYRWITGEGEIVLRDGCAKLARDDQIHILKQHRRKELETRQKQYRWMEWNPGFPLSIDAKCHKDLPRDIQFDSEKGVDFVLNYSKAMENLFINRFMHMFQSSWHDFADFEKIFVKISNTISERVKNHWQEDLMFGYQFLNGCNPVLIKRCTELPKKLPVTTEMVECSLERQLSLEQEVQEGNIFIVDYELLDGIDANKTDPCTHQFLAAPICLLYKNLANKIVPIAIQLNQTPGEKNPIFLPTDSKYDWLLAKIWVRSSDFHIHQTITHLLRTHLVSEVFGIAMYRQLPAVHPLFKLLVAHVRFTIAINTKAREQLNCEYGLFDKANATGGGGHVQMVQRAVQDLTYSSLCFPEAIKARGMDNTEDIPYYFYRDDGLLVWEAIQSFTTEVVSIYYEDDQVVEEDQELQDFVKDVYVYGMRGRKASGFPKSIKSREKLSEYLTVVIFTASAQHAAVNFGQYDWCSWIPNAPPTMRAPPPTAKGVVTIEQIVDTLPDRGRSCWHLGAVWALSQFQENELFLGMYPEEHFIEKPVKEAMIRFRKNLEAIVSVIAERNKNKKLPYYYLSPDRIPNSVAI", "test": "Inhibition of 5-lipoxygenase (LOX)in RBL cells", "type": "cell-based"}, "[8]": {"system": "Mus musculus", "test": "The compound was tested for reduction in phenylquinone-induced abdominal constriction and is expressed in % reduction at a po (per pral) dose of 70 mg/kg.", "type": "functional, Abdomen", "how_it_was_run": "as §1"}}}
{"smiles": "CC(C)(C)c1cc(C(=O)CCCC2CC2)cc2c1OCC2(C)C", "values": [{"measurement": "ED50", "setting": "[1]", "value": 11, "unit": "mg/kg"}]}
{"smiles": "CCCCC(=O)c1cc(C(C)(C)C)c2c(c1)C(C)(C)CO2", "values": [{"measurement": "Reduction", "setting": "[2]", "value": 38, "unit": "%"}]}
{"smiles": "CCCC(=O)c1cc(C(C)(C)C)c2c(c1)C(C)(C)CO2", "values": [{"measurement": "ED50", "setting": "[3]", "value": 21, "unit": "mg/kg"}]}
{"smiles": "CC(C)(O)CC(=O)c1cc(C(C)(C)C)c2c(c1)C(C)(C)CO2", "values": [{"measurement": "CPE index", "setting": "[4]", "value": 0.49}]}
{"smiles": "CC(C)(C)c1cc(C(=O)CCCC2CC2)cc2c1SCC2(C)C", "values": [{"measurement": "CPE index", "setting": "[4]", "value": 0.74}]}
{"smiles": "C#CCCCC(=O)c1cc2c(c(C(C)(C)C)c1)OCC2", "values": [{"measurement": "Reduction", "setting": "[2]", "value": 67, "unit": "%"}, {"measurement": "CPE index", "setting": "[4]", "value": 0.84}]}
{"smiles": "CCCCC(=O)c1cc(C(C)(C)C)c2c(c1)C(C)(C)CCN2", "values": [{"measurement": "CPE index", "setting": "[4]", "value": 0.02}]}
{"smiles": "O=C(CCCC1CC1)c1ccc2c(c1)CCO2", "values": [{"measurement": "CPE index", "setting": "[4]", "value": 0.13}]}
{"smiles": "CCCCC(=O)c1cc(C(C)(C)C)c2c(c1)C(C)(C)CCO2", "values": [{"measurement": "ED50", "setting": "[1]", "value": 53, "unit": "mg/kg"}, {"measurement": "CPE index", "setting": "[4]", "value": 0.69}]}
{"smiles": "CCCCC(=O)c1ccc2c(c1)CCO2", "values": [{"measurement": "CPE index", "setting": "[4]", "value": 0}]}
{"smiles": "CC1(C)COc2ccc(C(=O)CCCC3CC3)cc21", "values": [{"measurement": "IC50", "setting": "[5]", "value": 8, "unit": "µM"}, {"measurement": "IC50", "setting": "[6]", "value": 25, "unit": "µM"}, {"measurement": "CPE index", "setting": "[4]", "value": 0.5}]}
{"smiles": "CCCC(=O)c1ccc2c(c1)C(C)(C)CO2", "values": [{"measurement": "CPE index", "setting": "[4]", "value": 0.31}]}
{"smiles": "CCCC(=O)c1cc(C(C)(C)C)c2c(c1)C(C)(C)CS2", "values": [{"measurement": "ED50", "setting": "[1]", "value": 74, "unit": "mg/kg"}, {"measurement": "IC50", "setting": "[5]", "value": 0.15, "unit": "µM"}, {"measurement": "IC50", "setting": "[6]", "value": 1.5, "unit": "µM"}, {"measurement": "CPE index", "setting": "[4]", "value": 1.04}]}
{"smiles": "CC(C)(C)c1cc(C(=O)CCCC2CC2)cc2c1NCCC2(C)C", "values": [{"measurement": "CPE index", "setting": "[4]", "value": 0}]}
{"smiles": "CCCCC(=O)c1cc2c(c(C(C)(C)C)c1)OCC2", "values": [{"measurement": "ED50", "setting": "[1]", "value": 0.6, "unit": "mg/kg"}, {"measurement": "CPE index", "setting": "[4]", "value": 0.69}]}
{"smiles": "CN1CC(C)(C)c2cc(C(=O)CCCC3CC3)cc(C(C)(C)C)c21", "values": [{"measurement": "CPE index", "setting": "[4]", "value": 0.36}]}
{"smiles": "CCc1cc(C(=O)CCCC2CC2)cc2c1OCC2(C)C", "values": [{"measurement": "IC50", "setting": "[7]", "value": 18, "unit": "µM"}, {"measurement": "IC50", "setting": "[5]", "value": 5, "unit": "µM"}, {"measurement": "IC50", "setting": "[6]", "value": 20, "unit": "µM"}]}
{"smiles": "CCCCC(=O)c1cc(C(C)(C)C)c2c(c1)C(C)(C)CCN2C", "values": [{"measurement": "IC50", "setting": "[5]", "value": 0.3, "unit": "µM"}, {"measurement": "IC50", "setting": "[6]", "value": 2, "unit": "µM"}, {"measurement": "CPE index", "setting": "[4]", "value": 0.42}]}
{"smiles": "CC(C)(C)c1cc(C(=O)CCCC2CC2)cc2c1OCCC2(C)C", "values": [{"measurement": "IC50", "setting": "[7]", "value": 8, "unit": "µM"}, {"measurement": "Reduction", "setting": "[2]", "value": 10, "unit": "%"}, {"measurement": "IC50", "setting": "[5]", "value": 3, "unit": "µM"}, {"measurement": "IC50", "setting": "[6]", "value": 20, "unit": "µM"}, {"measurement": "CPE index", "setting": "[4]", "value": 0.57}]}
{"smiles": "CC(C)(C)c1cc(C(=O)CCCC2CC2)cc2c1OCCC2", "values": [{"measurement": "CPE index", "setting": "[4]", "value": 0.05}]}
{"smiles": "CCCCC(=O)c1cc2c(c(C(C)(C)C)c1)OCCC2", "values": [{"measurement": "CPE index", "setting": "[4]", "value": 0.21}]}
{"smiles": "CC(C)(O)CC(=O)c1cc2c(c(C(C)(C)C)c1)OCC2", "values": [{"measurement": "ED50", "setting": "[1]", "value": 21, "unit": "mg/kg"}, {"measurement": "CPE index", "setting": "[4]", "value": 0.98}]}
{"smiles": "CC(C)(O)CC(=O)c1cc2c(c(C(C)(C)C)c1)OCCC2", "values": [{"measurement": "Reduction", "setting": "[2]", "value": 50, "unit": "%"}, {"measurement": "CPE index", "setting": "[4]", "value": 0.7}]}
{"smiles": "C#CCCCC(=O)c1cc2c(c(C(C)(C)C)c1)OCCC2", "values": [{"measurement": "Reduction", "setting": "[2]", "value": 79, "unit": "%"}, {"measurement": "CPE index", "setting": "[4]", "value": 1.04}]}
{"smiles": "CC(C)(O)CC(=O)c1cc(C(C)(C)C)c2c(c1)C(C)(C)CCO2", "values": [{"measurement": "CPE index", "setting": "[4]", "value": 0.48}]}
{"smiles": "C#CCCCC(=O)c1cc(C(C)(C)C)c2c(c1)C(C)(C)CCO2", "values": [{"measurement": "Reduction", "setting": "[2]", "value": 46, "unit": "%"}, {"measurement": "CPE index", "setting": "[4]", "value": 0.57}]}
{"smiles": "CCCCC(=O)c1cc(C(C)(C)C)c2c(c1)C(C)(C)CCS2", "values": [{"measurement": "Reduction", "setting": "[8]", "value": 17, "unit": "%"}, {"measurement": "IC50", "setting": "[5]", "value": 0.4, "unit": "µM"}, {"measurement": "IC50", "setting": "[6]", "value": 0.4, "unit": "µM"}, {"measurement": "CPE index", "setting": "[4]", "value": 0.86}]}
{"smiles": "CC(C)(O)CC(=O)c1ccc2c(c1)C(C)(C)CO2", "values": [{"measurement": "CPE index", "setting": "[4]", "value": 0.39}]}
{"smiles": "CCCC(=O)c1cc(C(C)(C)C)c2c(c1)C(C)(CC)CO2", "note": "(stereo not given)", "values": [{"measurement": "Reduction", "setting": "[2]", "value": 45, "unit": "%"}, {"measurement": "CPE index", "setting": "[4]", "value": 0.68}]}
{"smiles": "CC(C)(C)c1cc(C(=O)CCCC2CC2)cc2c1OCC2", "values": [{"measurement": "IC50", "setting": "[7]", "value": 12, "unit": "µM"}, {"measurement": "ED50", "setting": "[1]", "value": 6, "unit": "mg/kg"}, {"measurement": "IC50", "setting": "[5]", "value": 15, "unit": "µM"}, {"measurement": "IC50", "setting": "[6]", "value": 5, "unit": "µM"}, {"measurement": "CPE index", "setting": "[4]", "value": 0.5}]}
{"smiles": "CC1(C)COc2c(C3CCCC3)cc(C(=O)CCCC3CC3)cc21", "values": [{"measurement": "IC50", "setting": "[5]", "value": 20, "unit": "µM"}, {"measurement": "IC50", "setting": "[6]", "value": "> 100", "unit": "µM"}, {"measurement": "CPE index", "setting": "[4]", "value": 0.27}]}
{"smiles": "CN1CCC(C)(C)c2cc(C(=O)CCCC3CC3)cc(C(C)(C)C)c21", "values": [{"measurement": "CPE index", "setting": "[4]", "value": 0.37}]}
{"smiles": "COc1ccc2cc([C@H](C)C(=O)O)ccc2c1", "note": "[NAPROXEN]", "values": [{"measurement": "ED50", "setting": "[3]", "value": 1.3, "unit": "mg/kg"}, {"measurement": "CPE index", "setting": "[4]", "value": 1.06}]}
{"smiles": "C#CCCCC(=O)c1cc(C(C)(C)C)c(O)c(C(C)(C)C)c1", "note": "[TEBUFELONE]", "values": [{"measurement": "ED50", "setting": "[3]", "value": 26, "unit": "mg/kg"}]}
